Measurements from different studies.
Lines come from different studies, so protocols differ.
Read-out: cell growth or viability

Structure (SMILES) | cell line | technique | time | IC50
COc1c2c(cc3c1OCO3)[C@]13C=C[C@H](OC)C[C@@H]1[N@](C2)C[C@H]3OC(=O)c1ccoc1 | MOLT-4 | WST-1 | – | > 10 µM
N.N.[Cl][Pt][Cl] | MIA PaCa-2 | resazurin | 72 h | 5.9 µM
COCCOCOc1cc(OCc2ccc(Br)cc2)c(C(=O)/C=C/c2ccc(C(=O)O)cc2)cc1C12CC3CC(CC(C3)C1)C2 | Jurkat | ATP luminescence | 24 h | 0.84 µM
COc1cccc2c1C(=O)c1c(O)c3c(c(O)c1C2=O)C[C@@](O)(C(=O)CO)C[C@@H]3O[C@H]1C[C@H](N)[C@H](O)[C@H](C)O1 | BT-549 | – | 48 h | 1.5 µg/mL
Cl.O[C@]12C=C(c3nccc4c3[nH]c3ccccc34)[C@@H]3CCN(CCCC/C=C\CC1)C[C@@]31C[C@@H]3/C=C\CCCCN3[C@H]12 | BT-549 | neutral red | 48 h | 0.88 µg/mL
CC1=C2C[C@H]3[C@@H](CC=C4C[C@@H](O)CC[C@@]43C)[C@@H]2CC[C@]12O[C@@H]1C[C@H](C)CN[C@H]1[C@H]2C | MIA PaCa-2 | MTS | 96 h | 17.1 µM
C[C@H]1O[C@H](Oc2c(-c3ccc(O)c(O)c3)oc3cc(O)cc(O)c3c2=O)[C@@H](O)[C@@H](O)[C@@H]1O | SW780 | ATP luminescence | 72 h | 190 µM
COc1c2c(cc3c1OCO3)[C@]13C=C[C@H](OC)C[C@@H]1[N@](C2)C[C@H]3OC(=O)c1ccco1 | MOLT-4 | WST-1 | – | > 10 µM
N.N.[Cl][Pt][Cl] | PLC | – | 48 h | 47.2 µM
COCCOCOc1cc(O)c(-c2cc(-c3ccc(C(=O)O)cc3)n(C)n2)cc1C12CC3CC(CC(C3)C1)C2 | Jurkat | ATP luminescence | 24 h | 4.73 µM
